Most compounds without a hit are left out; they make up all but 1.9% or so of the library.
HGIII-sPLA2 inh – Inhibits HGIII-sPLA2 liposome hydrolysis, primary screen; Q9NZ20; QFRET BODIPY PC-A2 liposome hydrolysis, fluorescence; inhibition, % at 12.2 µM; hit rate 0.56% among 370,000; AID 743126;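 active = inhibition above mean plus 3 SD of compounds lying within the high and low control bounds, cut at about 19% in these data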;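 also: 0% = median of test compound wells and 100% = no enzyme DMSO wells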
procasp7 counter – counter-screen for procaspase-3 activators: activators of human procaspase-7 | recombinant procaspase-7, Ac-DEVD-pNA absorbance 405 nm; D23A/D198A/D206A triple mutant, cannot self-cleave; scale: DMSO 0, 5 µM enzyme 100 | activation, % at 8.5 µM | hit rate 0.093% among 330,000 | AID 463210;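 active = percent activation above the screen-wide mean plus 3 SD, cut at about 25% in these data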
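System: Uncleavable procaspase-7 mutant enzyme; Amount: 2 µM procaspase-7 mutant as dispensed; Schedule: 1 h compound preincubation, 2 h substrate cleavage, 25 °C; Measured by: 405 nm absorbance of p-nitroaniline; Evaluation: percent activation from buffer-corrected 0–120 min absorbance change; Control set: low DMSO alone, high DMSO plus 5 µM PC-7.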
PLCg1 inh – PLC-gamma1 (human) inhibition, primary screen | hit rate 0.84% among 370,000 | purified PLC-gamma1, fluorogenic substrate, fluorescence | inhibition, % at 12.2 µM | P19174; in the data active = inhibition above about 9.5%
Arr AP2 block – inhibitors of human beta-arrestin and AP2 interaction; FITC-arrestin peptide / GST-AP2 beads, flow cytometry; AP2 beta2 appendage carries R879A mutation; inhibition, % at 10 µM; hit rate 0.31% among 340,000;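 active = inhibition above a set limit, near 3 SD of compounds lacking own fluorescence, cut at about 54% in these data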;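 also: plate controls were DMSO wells for no effect and 5 µM unlabelled arrestin peptide for full effect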
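Test system: GST-tagged AP2 beta2-adaptin appendage (R879A) on 4 µm glutathione beads; also added: fluorescein-tagged arrestin peptide at 50 nM final; timing: 12 min plus 1 h, RT; signal: flow cytometry, FL1 (488/535 nm); read-out: percent drop in bead-associated FITC signal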
PLCb3 inh – inhibitors of human phospholipase C beta3; inhibition, % at 12.2 µM; Purified PLC-beta3, fluorogenic substrate, fluorescence; AID 720704; hit rate 0.18% among 370,000; Q01970; in the data active = inhibition above about 11%;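 also: 0% = median of compound wells on plate and 100% = full blocker control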
proCasp3 act – procaspase-3 (human) activation; P42574; activation, % at 8.5 µM; hit rate 0.11% among 330,000; recombinant procaspase-3 D3A, Ac-DEVD-pNA absorbance 405 nm;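 active = activation above the mean of all tested compounds plus 3 SD, cut at about 21% in these data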;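 also: 0% = DMSO alone and 100% = DMSO wells spiked with extra 5 µM PC-3 D3A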
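Compound: 8.5 µM single point, 0.8% DMSO / Material: Autoprocessing-dead procaspase-3 D3A mutant enzyme / Timing: 1 h preincubation plus 2 h reaction at 25 °C / Medium: Zinc-free HEPES/NaCl buffer with 0.01% Triton X-100 at pH 7.4 / Technique: 405 nm absorbance of p-nitroaniline, reads at 0 and 120 min / Repeats: one well per compound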
Arr AP2 CP1 – blocks beta-arrestin peptide binding to human AP2 | shares compounds with Arr AP2 block | GST-AP2 beads, FITC arrestin peptide binding, flow cytometry; GST-fused beta2-adaptin appendage, R879A mutant | inhibition, % at 10 µM | hit rate 2% among 1,300 | AID 504908;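 active = inhibition above a set limit, roughly 3 SD of non-fluorescent compound noise, cut at about 38% in these data; inactive = inhibition at or below that limit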;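 also: loss of bead fluorescence from 50 nM FITC arrestin peptide bound to appendage; 0% = negative control wells and 100% = excess unlabelled arrestin peptide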
GST-FITC bead – GST-GSH bead binding interference, counter-screen | shares compounds with Arr AP2 block | GST-fluorescein binding to GSH beads, fluorescence | inhibition, % at 10 µM | hit rate 2% among 1,300 | AID 588338;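 active = inhibition above 50%, about 3 SD of the inhibition seen with non-fluorescent compounds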;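 also: fluorescein maleimide labelled GST captured on 4 micron glutathione beads; higher means more loss of bead fluorescence from quenching or blocked binding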
An asterisk follows results filed as active; i = inactive; nt = no result given.

SMILES	HGIII-sPLA2 inh	procasp7 counter	PLCg1 inh	Arr AP2 block	PLCb3 inh	proCasp3 act	Arr AP2 CP1	GST-FITC bead
CC1CCN(C(=O)CN2C(=O)COc3ccc(Cl)cc32)CC1	3	-8	3	-2	-3	-10	nt	nt
CCOc1cc(C(=O)Nc2cc3c(cc2N2CCOCC2)n(C)c(=O)n3C)cc(OCC)c1OCC	4	-3	-2	-7	-7	3	-4	-7
O=C1C=CC(=O)N1c1ccc(O)cc1	8	-39	2	44	-6	-28	nt	nt
Cc1ccc(-c2csc(NC(=O)c3ccc4c(=O)n5c(nc4c3)CCCCC5)n2)cc1	2	3	2	12	-3	8	nt	nt
CCCN(CC1CC1)C(=O)c1ccc(CNC(=O)c2cccc(Br)c2)cc1	-15	nt	2	nt	-5	nt	nt	nt
NNc1nc2c(F)cccc2s1	1	0	-16	-6	-20	-2	nt	nt
CCN(CC)CCCNC(=O)C1(N[C@@H](Cc2c[nH]c3ccccc23)C(=O)NCC(OC)OC)CCCCC1	-3	nt	-2	nt	1	nt	nt	nt
O=C1C(Cl)=C(N2CCCCC2)C(=O)C(Cl)=C1c1cnc(N2CCCCC2)s1	nt	nt	nt	98*	nt	nt	68*	18
CN(CC(=O)NCCCN1CCOCC1)S(=O)(=O)c1cc(Cl)ccc1Cl	5	nt	8	64*	-1	nt	9	-2
c1ccc2c(c1)CC1(CCCC1)n1nnnc1-2	1	-3	4	6	2	3	nt	nt
O=C(c1ccc(S(=O)(=O)NCc2ccco2)cc1)N1CCN(Cc2ccccc2F)CC1	-15	nt	5	5	0	nt	0	0
COc1cc(C2C(C(C)=O)=C(O)C(=O)N2CCN(C)C)ccc1O (stereo not drawn)	10	4	-2	69*	-2	4	5	-5
O=C1CCC(C(=O)Nc2cccc(S(=O)(=O)Nc3ccccc3F)c2)=NN1	-6	-19	1	14	4	-23	nt	nt
CC(C)(C)OC(=O)NCc1ccccc1/C=C/S(=O)(=O)NC1CCCC1	5	nt	1	nt	-2	nt	nt	nt
CCCCc1ccc(NC(=O)Nc2cnccn2)cc1	-2	-2	-1	1	-10	7	23	-5
CC(=O)NCc1ccc(-c2nc3ccccc3s2)cc1	0	5	-10	8	-18	8	nt	nt
O=C(C1CCN(S(=O)(=O)c2ccc3[nH]c(=O)oc3c2)CC1)N1CCCN(Cc2ccccc2)CC1	-10	nt	-1	nt	-1	nt	nt	nt
Cc1cccc(-n2c(C)cc(/C=C3/C(=N)N4C(c5ccccc5)=CSC4=NC3=O)c2C)c1	2	3	-4	55*	-1	-4	-8	1
OC[C@@H]1CC[C@@H]2O[C@H](CCc3ccc(-c4ccc(F)cc4)cc3)[C@H](n3cc(C4CC4)nn3)C[C@@H]2O1	-22	nt	0	nt	1	nt	nt	nt
CC(C)CCn1cnc2c(sc3nc4c(cc32)CSC(C)(C)C4)c1=O	10	-3	0	104*	2	-8	-5	8
O=C1C=CC(c2ccccc2)(c2ccccc2)CC1	-5	nt	0	2	-4	nt	nt	nt
c1ccc(N2N=C(c3cccs3)CC2c2ccco2)cc1 (stereo not drawn)	3	-4	i	26	i	4	nt	nt
Cc1ccccc1C(=O)N1CCC(C(=O)Nc2nccs2)CC1	0	10	-1	4	-7	1	nt	nt
COc1ccc(Cl)cc1S(=O)(=O)N1CCC(C(=O)NCC2CCCO2)CC1 (stereo not drawn)	2	-3	-2	-2	-4	1	nt	nt
COc1ccc(C(=O)NC(=S)NNC(=O)c2ccc(C)cc2)cc1	19	-3	0	-8	-13	3	nt	nt
SMILES	HGIII-sPLA2 inh	procasp7 counter	PLCg1 inh	Arr AP2 block	PLCb3 inh	proCasp3 act	Arr AP2 CP1	GST-FITC bead
COc1ccc(CCNC(=O)C2CC(=O)N(C3CCCC3)C2)cc1OC (stereo not drawn)	8	0	4	-4	-1	2	nt	nt
COc1cccc(NC(=O)Cc2ccccc2)c1	-4	-1	0	1	-1	7	nt	nt
COc1ccc(CN2C(=O)c3ccccc3C2OC)cc1 (stereo not drawn)	15	-2	2	-4	-7	-1	nt	nt
Cc1nc2ccc(NC(=O)c3ccc4ccccc4n3)cc2s1	-1	5	2	65*	-1	-1	-7	-2
O=C(Nc1cc(Cl)cc(Cl)c1)Nc1cnccn1	4	-9	5	-9	-3	4	nt	nt
CCn1cc(/C=C(\NC(=O)c2ccccc2)C(=O)N2CCOCC2)c2ccccc21	-7	nt	-2	55*	-13	nt	3	-3
Cc1ccc(N/N=C(\C#N)C(N)=S)c(C)c1	8	-9	2	57*	3	-22	-1	-1
CN(C)S(=O)(=O)c1cc(NC(=O)COC(=O)C2CSC3(C)CCC(=O)N23)ccc1Cl (stereo not drawn)	-8	14	2	8	0	-5	-5	-10
CN1C(=O)c2cccc(N(C)C)c2C1=O	9	0	-3	-2	1	-2	nt	nt
CCCCOC(=O)CCCN1C(=O)/C(=C2\SC(=S)N(CCCC(=O)OCCCC)C2=O)SC1=S	18	5	-2	67*	-5	9	10	4
Cc1ccc(S(=O)(=O)N2CCCCC2)cc1NC(=O)c1cc(=O)[nH]c2ccccc12	6	-9	-8	67*	-18	-2	3	-3
CC(=O)OC12CCCN(C1)/C(=C/c1ccccc1)C2 (stereo not drawn)	2	nt	4	nt	4	nt	nt	nt
CC1(C)Nc2cccc3cccc(c23)N1	18	nt	-17	1	-23	nt	nt	nt
COc1ccc(C(=O)OCC(=O)Nc2cccc(S(=O)(=O)NC3=NCCCCC3)c2)cc1[N+](=O)[O-]	-13	nt	4	0	5	nt	nt	nt
COc1ccc(CC(=O)Nc2cc3oc4ccccc4c3cc2OC)cc1	-17	-1	-1	1	-1	5	-4	4
O=C(NCc1ccccc1Cl)c1cnccc1C(F)(F)F	7	1	3	55*	-6	-2	-4	-9

Screens: PubChem, several laboratories
